The list is not random: actives were taken first. Their share in the collection is about 3.7%.
ROMK mod = ROMK potassium channel modulators, primary screen, cell-based, thallium flux, MLSMR library. Tet-inducible ROMK, thallium flux fluorescence; actives lie on both sides. B-score at 10 µM. 2% of 130,000 active;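 active = signal ratio slope over the read window, or its plate-corrected B-score, at least 3 SD from the plate mean, either direction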;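 also: B-score of the F/F0 ratio slope over 7 to 12 s after thallium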
Cl transport mod = KCC2 cotransporter modulators, thallium flux, primary screen, cell-based, HEK293 KCC2, FluoZin-2 fluorescence, MLSMR. KCC2 cells, thallium flux FluoZin-2 fluorescence. 2.2% of 190,000 active. B-score of Tl+ flux slope (higher = more flux/activation; lower = inhibition) at 10 µM;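 active = thallium flux slope and its plate-corrected score both differing from the plate sample mean at a set confidence after two filtering rounds, in either direction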;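 also: slope of fluorescence scaled to starting intensity during 10 to 20 s after thallium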
Mdm2 ligase inh = MDM2-luciferase reporter signal enhancers, primary screen, MDM2 E3 ligase inhibitor project, cell-based, luminescence, 1536-well | E3 ubiquitin-protein ligase Mdm2 (Homo sapiens), Q00987 | cell-based MDM2 ubiquitination luciferase reporter, 2 h; 0 = plate control, 100 = twice control, blank-subtracted | signal enhancement, % at 5 µM | 0.11% of 210,000 active;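 active = signal enhancement of 30% or more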;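 also: luminescence tracks abundance of the self-degrading MDM2-luciferase fusion protein; higher signal means inhibition of MDM2 E3 ligase activity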
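Material: Stable MDM2–luciferase fusion reporter cells | Amount: 2000 cells seeded into each well | Dosing: One concentration, 5 µM, with 0.2% DMSO | Incubation: 4 h cell settling then 2 h compound exposure, 37 °C | Measured by: Luciferase luminescence | Read-out basis: % enhancement relative to plate controls after blank subtraction | Benchmarks: Control and blank well means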
Arbovirus anti = antivirals against arbovirus infection, primary screen, cell-based, full library, 10K replicate subset. arbovirus infection cell-based antiviral screen. inhibition, % at 10 µM. 0.37% of 200,000 active. AID 1251, 2008; in the data active = inhibition above about 30%
Calpain2 inh = inhibitors of pig calpain II, primary screen, biochemical, fluorogenic peptide substrate, 1536-well; AID 1236, 2008; inhibition, % at 16 µM; 0.37% of 220,000 active; purified calpain II, 30 min;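 active = inhibition above about 50%, limit read from the data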
PKD1 kinase inh = inhibitors of human PKD1 kinase, biochemical, fluorescence polarization. Serine/threonine-protein kinase D1 (Homo sapiens), Q15139. PKD1 kinase fluorescence polarization assay. inhibition, % (test concentration not listed). 0.056% of 200,000 active. AID 797, 2007; in the data active = inhibition above about 50%
Target sequence (Q15139 whole entry, looked up): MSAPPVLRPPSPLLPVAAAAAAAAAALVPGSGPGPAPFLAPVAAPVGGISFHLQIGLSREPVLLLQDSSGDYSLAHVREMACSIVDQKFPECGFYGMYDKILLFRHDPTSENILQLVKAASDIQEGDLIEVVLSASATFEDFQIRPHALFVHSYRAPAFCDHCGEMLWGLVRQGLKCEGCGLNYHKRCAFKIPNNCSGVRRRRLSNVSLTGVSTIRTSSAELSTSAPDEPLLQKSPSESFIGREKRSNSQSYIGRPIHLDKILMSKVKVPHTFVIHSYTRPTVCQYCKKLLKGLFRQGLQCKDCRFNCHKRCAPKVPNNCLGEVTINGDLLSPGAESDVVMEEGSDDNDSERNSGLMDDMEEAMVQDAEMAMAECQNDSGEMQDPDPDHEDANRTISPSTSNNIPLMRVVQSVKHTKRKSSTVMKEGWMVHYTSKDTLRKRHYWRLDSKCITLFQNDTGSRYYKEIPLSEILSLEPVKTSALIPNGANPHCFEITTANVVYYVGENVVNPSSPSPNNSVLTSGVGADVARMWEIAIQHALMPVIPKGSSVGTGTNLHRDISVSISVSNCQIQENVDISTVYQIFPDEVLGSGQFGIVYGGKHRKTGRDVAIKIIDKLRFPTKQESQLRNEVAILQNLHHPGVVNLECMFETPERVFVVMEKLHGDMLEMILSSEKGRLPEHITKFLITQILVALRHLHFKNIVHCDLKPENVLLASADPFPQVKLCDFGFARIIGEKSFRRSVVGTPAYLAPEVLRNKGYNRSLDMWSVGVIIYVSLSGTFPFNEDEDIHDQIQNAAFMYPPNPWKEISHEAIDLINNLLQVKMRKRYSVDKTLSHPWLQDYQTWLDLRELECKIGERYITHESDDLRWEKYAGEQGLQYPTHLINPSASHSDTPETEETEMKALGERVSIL
ROMK hit retest = ROMK channel modulator hit retest, confirmation, cell-based, thallium flux, duplicate, resupplied hits; normalized thallium flux (F/F0 slope) at 10 µM; 54% of 3,000 active; AID 1917, 2009; fluorescence ratio; hits give low values; shares compounds with ROMK mod;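 active = Flux at 10 µM at least 3 SD below or above vehicle control mean in one or both replicates; inconclusive = no clear call, values can overlap the other calls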
Numbers without * were called inactive; ? = inconclusive; / = no result shown.

SMILES	ROMK mod	Cl transport mod	Mdm2 ligase inh	Arbovirus anti	Calpain2 inh	PKD1 kinase inh	ROMK hit retest
COC(=O)[C@@]1(Cc2ccc(F)cc2)[C@H]2c3cc(C(=O)N(C)C)n(CCc4ccc(OC)c(Br)c4)c3C[C@H]2CN1C(=O)c1ccccc1	-3.85*	-0.451	/	-20.4	-79.2	-2.4	0.0563*
CCOC(=O)c1cc(C(=O)OCC)c(=O)[nH]c1C	-0.0275	-0.262	4.4	2.7	-13.8	-6.0	/
Cn1c(=O)cc2c3c(c(N4CCCCC4)ccc31)C(=O)c1ccccc1-2	/	-1.57	-4.2	/	-5.7	/	/
Cc1cc(NC(=S)NC(=O)/C=C/c2ccc(S(=O)(=O)N3CCOCC3)cc2)ccc1Br	0.0193	1.23	-16.9	8.7	-131.9	-4.6	/
S=c1[nH]nc(-c2cc(-c3ccccn3)nc3ccccc23)o1	/	-0.533	/	/	-13.7	/	/
CC(C)(C)C(=O)Nc1cccc2[nH]ncc12	-0.033	-0.681	-4.5	-5.3	-22.0	-2.6	/
Clc1cccc(NCc2nnc(SCc3ccc(Cl)cc3Cl)o2)c1	/	0.0719	-3.6	-11.4	17.8	0.6	/
CCOC(=O)C1=C(C)N=C2SC(C(=O)OC)=CC(=O)N2C1c1ccc(OC)cc1 (stereo unspecified)	-4.49*	0.419	-1.3	-0.5	5.2	-0.6	0.0544*
COc1ccc(CCNC(=O)C2CCN(S(=O)(=O)c3cc(OC)ccc3OC)CC2)cc1	-0.241	/	0.1	8.6	3.6	-5.8	/
CCc1ccc(CNC(=O)c2cc3c(C)nc4ccccc4c3o2)cc1	/	-0.0479	-17.8	-27.6	-116.0	-6.3	0.0707
CCOc1ccc(N=C2NC(=O)SC2CC(=O)OC)cc1 (stereo unspecified)	/	-1.17	-6.0	/	-7.6	/	/
Cn1cnnc1Sc1ccc(/C=C(\CC(=O)O)c2nc3ccccc3s2)cc1[N+](=O)[O-]	/	-1.49	-20.3	/	13.3	/	/
Clc1ccc(OCCn2ccnc2)c2ccccc12	-3.22*	/	-7.9	-7.6	3.5	-1.4	?
Cc1nc(N2CCN(Cc3ccccc3)CC2)nc2c1C(=O)CC(c1ccco1)C2 (stereo unspecified)	0.000471	-1.43	-2.3	-4.7	24.0	0.6	/
COc1cc(F)ccc1S(=O)(=O)N1CCN(C23CC4CC(CC(C4)C2)C3)CC1	-2.76*	-0.0637	-6.6	-7.3	19.0	1.9	0.0643*
CCOC(=O)C1CCN(c2ccc([N+](=O)[O-])c(C(C)=O)c2)CC1	-2.99*	0.808	-11.9	5.7	28.2	5.3	0.076
Cc1ccc(SC(C)C(=O)NCc2ccncc2)cc1 (stereo unspecified)	2.53*	0.515	-5.7	4.2	29.1	4.9	0.0835
Cc1ccc(CNC(=O)CCC2CCCN(C(=O)c3ccc4c(c3)OCO4)C2)o1 (stereo unspecified)	-0.0631	/	-5.0	-2.7	2.2	0.7	/
CCN(CC)c1ccc(C=N/C(C#N)=C(\N)C#N)cc1	/	/	-22.3	-7.8	14.0	-4.7	?
Cc1cccc(C(=O)N2CCC(=O)N(C(COCc3cccc(Cl)c3)Cc3ccccc3)CC2)c1 (stereo unspecified)	-3.69*	-2.16	/	-20.2	2.2	-3.2	0.0557*
CN(C)CCNC(=O)CNC(=S)N(CCCN1CCOCC1)Cc1cccs1	-8.47*	0.547	-10.0	9.3	19.9	-2.4	0.0792
CC(NC(=O)CC12CC3CC(CC(C3)C1)C2)C(=O)O (stereo unspecified)	2.12*	-0.53	-21.7	7.5	6.1	-5.5	0.0909
CCCn1c(SCC(=O)N2CCc3ccccc32)nnc1-c1ccco1	/	-0.272	-10.2	-4.1	20.0	-0.7	/
CCOC(=O)c1c(CSc2ccc(C)cc2)n(C)c2cc(Br)c(O)c(CN(C)C)c12	/	/	-4.4	19.3	-5.8	-3.9	0.0515*
CCCCN(CC)S(=O)(=O)c1ccc(C(=O)N(CCCN(C)C)c2nc3cc(C)cc(C)c3s2)cc1	-3.75*	0.742	-6.5	-33.2	49.7	3.2	0.0536*
SMILES	ROMK mod	Cl transport mod	Mdm2 ligase inh	Arbovirus anti	Calpain2 inh	PKD1 kinase inh	ROMK hit retest
COC(=O)c1c(NC(=O)COC(=O)CNC(=O)C2CCCCC2)sc(C)c1C	-0.39	/	-7.8	-2.4	-8.7	-3.1	/
Cc1ccc(-c2cc(C(=O)Nc3nn[nH]n3)c3ccccc3n2)cc1	/	/	-1.7	8.9	-141.7	11.3	/
CCCCCNc1nc(-c2ccccc2)nc(-n2ccnc2)n1	/	0.737	-2.9	-1.9	5.1	0.7	0.0847
COC(=O)c1c(NC(=O)CSc2nnc(-c3ccco3)n2Cc2ccccc2)sc(C)c1C	-3.06*	-0.716	-2.9	-2.9	-2.6	0.7	0.0645*
CCOC(=O)c1ccc2c(c1)n(CC)c(C)[n+]2CC	-0.0753	/	-16.9	2.0	21.2	-2.9	/
NC1=NC(=Nc2cccc(S(N)(=O)=O)c2)c2ccccc21	/	/	-6.7	/	-19.3	/	/
CCCCOc1ccc(C2CC(=O)N(C)C2=O)cc1 (stereo unspecified)	-0.443	/	-15.7	-7.0	-5.6	1.2	/
O=C(c1ccc2c(c1)OCO2)N1CCC(Cc2ccccc2)CC1	/	-3.21	-8.8	/	18.6	/	/
O=C(Nc1cc(C(F)(F)F)ccc1-n1cnc2ccccc21)c1ccccc1	/	0.805	-13.5	-1.5	-5.1	9.2	/
COC(=O)CN1C(c2cccc(Cl)c2)=Nc2ccc(Cl)cc2C1c1ccccc1 (stereo unspecified)	/	-0.199	-15.7	-17.5	6.0	5.0	0.0547*
CS(=O)(=O)c1ccc(S(=O)CC(=O)OCc2ccccc2)c([N+](=O)[O-])c1 (stereo unspecified)	-5.34*	/	-27.9	-27.3	-5.1	-1.2	0.0534*
O=c1[nH]c(=O)n(Cc2ccco2)c2c1C(C(F)(F)F)(C(F)(F)F)N=C(CCc1ccccc1)N2	/	/	-83.8	-3.5	0.5	-8.6	0.063*
Cc1c(C(=O)NCCSCc2cccc(C(F)(F)F)c2)cnn1-c1ccc(F)cc1	/	-1.72	-18.2	/	10.5	/	/
Nc1ccc(C(=O)OCC(=O)N2CCOCC2)cc1[N+](=O)[O-]	/	-0.0164	-6.2	-1.2	20.0	1.1	/
CCOc1ccc(N(CC(=O)Nc2ccccc2C(=O)NC(C)CC)S(C)(=O)=O)cc1 (stereo unspecified)	0.715	/	-5.2	-12.6	-11.0	-2.4	/
COc1ccc(/C=N/n2cnc3c([nH]c4ccccc43)c2=O)cc1COc1ccccn1	0.0103	0.655	-7.0	-2.9	-85.1	-1.5	/

Assay outcomes deposited in PubChem by several laboratories.
